Data set [1] concerns the target Acyl-CoA (8-3)-desaturase (Rattus norvegicus) (UniProt Q920R3). As to the kind of experiment: Displacement of [3H]T-3364366 from D5D in Sprague-Dawley rat liver microsomes after 150 mins by liquid scintillation counting. In short, it runs like this: (§1)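 Filter binding with [³H]T-3364366 as probe on rat liver microsomes, incubated 150 min. Specific binding is total minus nonspecific. In displacement runs, DMSO serves as 100% and 10 μM nonlabeled T-3364366 as 0%. Mean ± SEM, n = 3; apparent Kd reported with 95% CI.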

Data set [2] shares this target. As to the kind of experiment: Displacement of [3H]T-3364366 from D5D in Sprague-Dawley rat liver microsomes at high concentrations after 150 mins by liquid scintillation counting. The method, boiled down:
as §1

Data set [3] concerns the target T1, Acyl-CoA (8-3)-desaturase (Rattus norvegicus, UniProt Q920R3). Nature of the data set: Inhibition of D5D in Sprague-Dawley rat liver microsomes using [14C]DGLA as substrate preincubated for 5 mins measured after 120 mins.
Data set [4] deals with Acyl-CoA 6-desaturase (Rattus norvegicus, UniProt Q9Z122). Nature of the data set: Inhibition of D6D in Sprague-Dawley rat liver microsomes using [14C]LA as substrate preincubated for 5 mins measured after 30 mins.
Data set [5] has as its target T2, Acyl-CoA desaturase 1 (Rattus norvegicus, UniProt P07308).
T2 sequence (P07308 whole entry): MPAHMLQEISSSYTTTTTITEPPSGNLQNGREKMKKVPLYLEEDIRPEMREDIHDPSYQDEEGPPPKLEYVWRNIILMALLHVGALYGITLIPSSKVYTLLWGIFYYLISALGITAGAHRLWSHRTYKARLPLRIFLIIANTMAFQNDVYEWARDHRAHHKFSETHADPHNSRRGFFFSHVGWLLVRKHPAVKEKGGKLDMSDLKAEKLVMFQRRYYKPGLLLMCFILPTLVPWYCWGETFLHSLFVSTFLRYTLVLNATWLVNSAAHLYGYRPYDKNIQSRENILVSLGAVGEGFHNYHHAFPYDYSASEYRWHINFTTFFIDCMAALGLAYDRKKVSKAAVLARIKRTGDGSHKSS
Nature of the data set: Inhibition of SCD in Sprague-Dawley rat liver microsomes using [14C]stearoyl-CoA as substrate preincubated for 5 mins measured after 30 mins.

Data set [6] deals with T3, Acyl-CoA (8-3)-desaturase (Homo sapiens, UniProt O60427). As to the kind of experiment: Inhibition of D5D in human HepG2 cells using [14C]DGLA as substrate preincubated for 30 mins followed by substrate addition measured after 3 hrs. The data set is classed as cell-based.
Target sequence in this assay (O60427 whole entry): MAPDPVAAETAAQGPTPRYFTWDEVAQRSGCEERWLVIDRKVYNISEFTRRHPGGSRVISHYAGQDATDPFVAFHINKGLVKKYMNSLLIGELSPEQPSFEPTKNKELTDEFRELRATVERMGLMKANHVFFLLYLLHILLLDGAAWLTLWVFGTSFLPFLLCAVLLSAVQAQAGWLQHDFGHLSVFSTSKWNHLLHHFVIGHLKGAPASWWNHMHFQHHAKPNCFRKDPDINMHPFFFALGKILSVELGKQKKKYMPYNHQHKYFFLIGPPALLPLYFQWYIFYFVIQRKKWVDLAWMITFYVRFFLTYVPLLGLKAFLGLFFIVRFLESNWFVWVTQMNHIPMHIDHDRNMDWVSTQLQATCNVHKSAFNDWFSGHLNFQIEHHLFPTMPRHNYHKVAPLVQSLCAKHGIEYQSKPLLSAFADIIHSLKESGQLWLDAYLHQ
For data set [7], the target named is T1, Acyl-CoA (8-3)-desaturase. As to the kind of experiment: Inhibition of D5D in rat RLN10 cells using [14C]DGLA as substrate preincubated for 30 mins followed by substrate addition measured after 3 hrs. In kind it is cell-based.
For data set [8], the target named is T3, Acyl-CoA (8-3)-desaturase. Nature of the data set: Ratio of inhibition of D5D in human HepG2 cells preincubated for 30 mins followed by [14C]DGLA substrate addition measured after 3 hrs to inhibition of D5D in human HepG2 cells assessed as inhibition of [14C]AA production preincubated for 3 hrs followed by compound washout and addition of [14C]DGLA substrate measured after 4 hrs. The data set is classed as cell-based.
Target sequence in this assay (O60427 whole entry, looked up): as the sequence (O60427 whole entry) above

For data set [9], the target named is T1, Acyl-CoA (8-3)-desaturase. As to the kind of experiment: Binding affinity to D5D in Sprague-Dawley rat liver microsomes after 150 mins by liquid scintillation counting. The following applies: read-out: Kd(app). In short, it runs like this: as §1
Data set [10] concerns the target Acyl-CoA (8-3)-desaturase (Rattus norvegicus) (UniProt Q920R3). As to the kind of experiment: Binding affinity to D5D in Sprague-Dawley rat liver microsomes at 1.2 to 20 nM measured up to 2.5 hrs by liquid scintillation counting. The following applies: TDE = time-dependent effect. The method, boiled down: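 Time course: various [³H]T-3364366 concentrations incubated with microsomal D5D. Specific binding determined at several time points up to 2.5 h.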

Data set [11] has the same target. Nature of the data set: Reversible binding affinity to D5D in Sprague-Dawley rat liver microsomes assessed as compound bound to protein at 6 nM preincubated for 150 mins followed by 2 fold dilution by 10 uM of T-3364366 measured after 21 hrs by liquid scintillation counting relative to control. The method, boiled down:
(§2)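 Binary complex formed by preincubating [³H]T-3364366 (6.0 nM) with microsomal D5D for 150 min. Mixture then diluted 2-fold with excess nonlabeled T-3364366 (10 μM) to block rebinding. Residual specific binding followed over time to 21 h. Dissociation half-life fitted with 95% CI, without correcting for time-dependent loss of binding.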

The target is the same in data set [12]. As to the kind of experiment: Reversible binding affinity to D5D in Sprague-Dawley rat liver microsomes assessed as dissociation half life at 6 nM preincubated for 150 mins followed by 2 fold dilution by 10 uM of T-3364366 by liquid scintillation counting. The method, boiled down:
as §2

For data set [13] the target is unchanged. Nature of the data set: Reversible binding affinity to D5D in Sprague-Dawley rat liver microsomes after 150 mins in presence of trichloroacetate by liquid scintillation counting.
Data set [14] deals with T3, Acyl-CoA (8-3)-desaturase. As to the kind of experiment: Inhibition of D5D in human HepG2 cells using [14C]DGLA as substrate assessed as suppression of [14C]AA production at 10 uM preincubated for 3 hrs followed by compound washout and addition of substrate measured after 4 hrs by liquid scintillation counting. In kind it is cell-based. In short, it runs like this:
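HepG2 cells treated with compound for 3 h, then washed three times. Cells pulsed with [¹⁴C]DGLA and incubated a further 4 h. [¹⁴C]AA production normalized: DMSO as 100%, 10 μM T-3364366 without washout as 0%. Mean ± SEM, n = 4.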
Target sequence in this assay (O60427 whole entry, looked up): as the sequence (O60427 whole entry) above

A short description of data set [15]: AUC(0 to 8 hrs) in mouse at 0.10 mg/kg, iv administered in cassette mode. The following applies: in vivo, 0.1 mg/kg. The data set is classed as ADME, organism-based. Further details: dose 0.1 mg/kg, route intravenous. The method, boiled down:
(§3)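 Mouse cassette dosing, n = 3 per group. Given iv at 0.10 mg/kg or orally. Plasma AUC taken over 0–8 h. Total clearance, Vdss and MRT derived from the iv arm. Bioavailability F computed as a percentage.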

Data set [16] is described as follows: AUC(0 to 8 hrs) in mouse at 1 mg/kg, po administered in cassette mode. The data set is classed as ADME, organism-based. The following applies: in vivo. Further details: dose 1 mg/kg, route oral. The method, boiled down: as §3
Data set [17] can be described thus: Total clearance in mouse at 0.10 mg/kg, iv administered in cassette mode. In kind it is ADME, organism-based. As to conditions: in vivo, 0.1 mg/kg. In short, it runs like this: as §3
Data set [18] is described as follows: Volume of distribution in steady state in mouse at 0.10 mg/kg, iv administered in cassette mode. In kind it is ADME, organism-based. The following applies: in vivo, 0.1 mg/kg, read-out: Vdss. The method, boiled down: as §3
A short description of data set [19]: MRT in mouse at 0.10 mg/kg, iv administered in cassette mode. The data set is classed as ADME, organism-based. The following applies: in vivo, 0.1 mg/kg. In short, it runs like this: as §3
The nature of data set [20]: MRT in mouse at 1 mg/kg, po administered in cassette mode. The data set is classed as ADME, organism-based. The following applies: in vivo.
A short description of data set [21]: Oral bioavailability in mouse at 1 mg/kg administered in cassette mode. In kind it is ADME, organism-based. The following applies: in vivo. The method, boiled down:
as §3

Data set [22] is filed under the species Homo sapiens. As to the kind of experiment: Binding affinity to recombinant D6Db5 (1 to 100 residues)/D5Ddes (100 to 444 residues) domain swapped mutant (unknown origin) expressed in baculovirus at 5 to 25 nM after 150 mins by liquid scintillation counting.
Data set [23] has as its target T3, Acyl-CoA (8-3)-desaturase. As to the kind of experiment: Binding affinity to recombinant wild type D5D (unknown origin) expressed in baculovirus at 5 to 25 nM after 150 mins by liquid scintillation counting.
Target sequence in this assay (O60427 whole entry, looked up): as the sequence (O60427 whole entry) above

The structures appear in SMILES notation. Activity calls are given as the source filed them. The calls are words filed in the database; no cut-off is given here.

Chain of Acyl-CoA (8-3)-desaturase (Rattus norvegicus) (Q920R3 whole entry, looked up): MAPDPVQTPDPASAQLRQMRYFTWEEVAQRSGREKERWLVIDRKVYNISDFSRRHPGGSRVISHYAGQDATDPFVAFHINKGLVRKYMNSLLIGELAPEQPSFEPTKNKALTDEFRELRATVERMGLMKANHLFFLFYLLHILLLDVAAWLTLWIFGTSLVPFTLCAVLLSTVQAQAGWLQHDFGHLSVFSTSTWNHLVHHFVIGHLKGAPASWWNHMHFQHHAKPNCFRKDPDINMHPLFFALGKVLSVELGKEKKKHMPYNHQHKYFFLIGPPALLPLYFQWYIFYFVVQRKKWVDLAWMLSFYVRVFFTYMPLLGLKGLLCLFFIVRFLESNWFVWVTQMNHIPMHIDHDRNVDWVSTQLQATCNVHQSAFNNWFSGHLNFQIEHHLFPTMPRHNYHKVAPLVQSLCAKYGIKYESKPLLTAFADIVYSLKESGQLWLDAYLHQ
T1 sequence (Q920R3 whole entry): as the sequence (Q920R3 whole entry, looked up) above
Chain of Acyl-CoA 6-desaturase (Q9Z122 whole entry): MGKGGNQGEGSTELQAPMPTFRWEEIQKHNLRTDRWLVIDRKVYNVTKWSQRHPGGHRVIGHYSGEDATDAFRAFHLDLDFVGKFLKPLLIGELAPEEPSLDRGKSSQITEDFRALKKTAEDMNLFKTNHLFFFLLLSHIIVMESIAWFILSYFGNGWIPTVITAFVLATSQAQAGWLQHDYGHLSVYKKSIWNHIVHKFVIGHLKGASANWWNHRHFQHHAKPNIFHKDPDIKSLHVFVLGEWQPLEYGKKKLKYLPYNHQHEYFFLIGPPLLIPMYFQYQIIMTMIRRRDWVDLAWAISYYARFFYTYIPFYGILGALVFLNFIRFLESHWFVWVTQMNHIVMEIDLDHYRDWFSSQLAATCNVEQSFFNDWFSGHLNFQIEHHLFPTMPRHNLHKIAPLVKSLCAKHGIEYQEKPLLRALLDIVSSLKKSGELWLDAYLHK

For the compound `Cc1cn([C@H]2C[C@@H](O)[C@@H](COC(c3ccccc3)(c3ccccc3)c3ccccc3)O2)c(=O)[nH]c1=O`, the inhibition entry in [1] was “Active”.
`Cc1ccc2c(c1)Nc1cc(C)ccc1CC2`: the inhibition entry in [1] was “Active”.
The same measure, in the same setting: to `COc1ccc(OC)c(NC(=O)Nc2cccc(F)c2)c1` belongs “Active”.
On to `N#CC(CCCN1CCN(/N=C/c2cccnc2)CC1)(c1ccccc1)c1ccccc1`, for which the inhibition result in data set [2] is “Active”.
`Nc1ccccc1C(=O)Nc1cccc(Cl)c1`: the IC50 is 160 nM in data set [3]; greater than 10000 nM in data set [4]; greater than 10000 nM in data set [5]; 29 nM in [6]; 26 nM in [7]. In [1], the inhibition result was “Active”. Besides, the Ratio in data set [8] amounted to 1000.
For the compound `CC(=O)NCCSc1nc2cscc2c(=O)n1-c1ccc(OCC(F)(F)F)cc1`, the IC50 was 19 nM in [3]; 6200 nM in [4]; greater than 10000 nM in data set [5]; 1.9 nM in data set [6]; 2.1 nM in data set [7]. For the same compound, in data set [9], the Kd amounted to 2.7 nM. The Activity result was “Tde” in data set [10] and less than 10% in data set [11]. The T1/2 in [12] turned out to be 2 h. In addition, the result in data set [13], in [22] and in data set [23] was Active. For the same compound, the inhibition result in [14] is “Active”. For the same compound, the AUC(0-t) at 6 h in data set [15] was 65 ng·h/mL; in data set [16], 260 ng·h/mL. The clearance in [17] is 25 mL/min/kg. In addition, in data set [18], the Vd amounted to 1.1 L/kg. For the same compound, the results for the MRT in [19] and in [20] were 0.65 h and 1.8 h, respectively. For the same compound, in data set [21], the bioavailability is 41%.
